From ChEMBL document CHEMBL1139999, “Discovery of pyrazine carboxamide CB1 antagonists: the introduction of a hydroxyl group improves the pharmaceutical properties and in vivo efficacy of the series” (Bioorg Med Chem Lett, 2007) come the findings set out here.

In series [1] the target is T1, Cannabinoid receptor 1 (Homo sapiens, UniProt P21554). Kind of series: Binding affinity to human CB1 receptor.
In series [2] the target is T1, Cannabinoid receptor 1. Kind of series: Binding affinity to human CB1 receptor at 13 uM.
Series [3] is described as follows: Aqueous solubility at pH 6.5. In kind it is physicochemical.
Series [4] has as its target Cannabinoid receptor 1 (Rattus norvegicus, UniProt P20272). Kind of series: Binding affinity to rat CB1 receptor.
Series [5] can be described thus: AUC(0 to 4 hrs) in Sprague-Dawley rat at 10 mg/kg, po. In kind it is ADME, organism-based. The arrangement: time < 4 hr, dose 10 mg/kg, route oral. The following applies: plasma. The method in brief:
(§1)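 Oral PK in male Sprague-Dawley rats dosed at 10 mg/kg. Plasma sampled over 0–4 h for AUC(0–4h) and Tmax. Brain and plasma concentrations were taken at 4 h to give the brain/plasma ratio. Values are averages of n = 2 rats.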

A short description of series [6]: Ratio of drug level in brain to plasma in Sprague-Dawley rat at 10 mg/kg, po after 4 hrs. The arrangement: dose 10 mg/kg, route oral. In kind it is ADME, organism-based. Particulars: read-out: BPR. The method in brief: as §1
Series [7] is described as follows: Drug level in Sprague-Dawley rat brain at 10 mg/kg, po after 4 hrs. In kind it is ADME, organism-based. The arrangement: dose 10 mg/kg, route oral. Particulars: read-out: Drug uptake. In a few lines: as §1
The nature of series [8]: Average Tmax in Sprague-Dawley rat at 10 mg/kg, po. Set-up: dose 10 mg/kg, route oral. The following applies: in vivo. In kind it is ADME, organism-based. The method in brief: as §1
Series [9] is described as follows: Drug level in Sprague-Dawley rat brain at 30 mg/kg, po after 4 hrs. Set-up: dose 30 mg/kg, route oral. The following applies: read-out: Drug uptake. In kind it is ADME, organism-based. The method in brief: (§2)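 Male Sprague–Dawley rats dosed orally at 30 mg/kg as a suspension in 0.5% Methocel/1% Tween 80/water. Plasma and brain levels measured, with brain concentration and brain/plasma ratio taken at 4 h. AUC covers 0–4 h. Values are averages of n = 2 rats.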

The nature of series [10]: Average Tmax in Sprague-Dawley rat at 30 mg/kg, po. In kind it is ADME, organism-based. The arrangement: dose 30 mg/kg, route oral. The following applies: in vivo. The method in brief: as §2
A short description of series [11]: Ratio of drug level in brain to plasma in Sprague-Dawley rat at 30 mg/kg, po after 4 hrs. The arrangement: dose 30 mg/kg, route oral. The following applies: read-out: Drug uptake. In kind it is ADME, organism-based. In a few lines:
as §2

Series [12] in a line: AUC(0 to 4 hrs) in Sprague-Dawley rat at 30 mg/kg, po. The format is ADME, organism-based. Set-up: time < 4 hr, dose 30 mg/kg, route oral. Particulars: plasma. In a few lines: as §2
Series [13] has as its system Rattus norvegicus. Put plainly: Change in food intake in Sprague-Dawley rat at 10 mg/kg, po. The format is functional, organism-based. Set-up: dose 10 mg/kg. The method in brief: (§3)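 Ad libitum-fed rats trained to operate a lever to obtain food were dosed orally at 10 or 30 mg/kg. Cumulative food intake was measured at 4 h versus vehicle-treated controls, with significance testing (p < 0.05).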

Series [14] has as its system Rattus norvegicus. Kind of series: Reduction in feeding in food deprived Sprague-Dawley rat feeding model at 10 mg/kg, po after 24 hrs. The format is functional. The arrangement: scale not given: the % may be the effect or the level left. In a few lines: (§4)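 Rats were fasted and then dosed orally at 10 mg/kg. Food was reintroduced 30 min after dosing, and refeeding was quantified versus vehicle-treated animals at 2, 4 and 24 h post-dose. Locomotor activity was also monitored.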

The subject of series [15] is Rattus norvegicus. Kind of series: Reduction in feeding in food deprived Sprague-Dawley rat feeding model at 10 mg/kg, po after 4 hrs. The format is functional. Set-up: scale not given: the % may be the effect or the level left. In a few lines:
as §4

The subject of series [16] is Rattus norvegicus. Kind of series: Change in food intake in Sprague-Dawley rat at 30 mg/kg, po after 4 hrs. The format is functional. In a few lines: as §3
The test system of series [17] is Rattus norvegicus. Put plainly: Reduction in feeding in food deprived Sprague-Dawley rat feeding model at 10 mg/kg, po after 2 hrs. In kind it is functional. Set-up: scale not given: the % may be the effect or the level left. In a few lines: as §4

pKi: −log10 of the molar value. In brackets after ≈: the same amount, converted by molar mass. Activity calls are given as the source filed them. No cut-off for these calls is given here.

Chain of Cannabinoid receptor 1 (Rattus norvegicus, UniProt P20272) (P20272 whole entry): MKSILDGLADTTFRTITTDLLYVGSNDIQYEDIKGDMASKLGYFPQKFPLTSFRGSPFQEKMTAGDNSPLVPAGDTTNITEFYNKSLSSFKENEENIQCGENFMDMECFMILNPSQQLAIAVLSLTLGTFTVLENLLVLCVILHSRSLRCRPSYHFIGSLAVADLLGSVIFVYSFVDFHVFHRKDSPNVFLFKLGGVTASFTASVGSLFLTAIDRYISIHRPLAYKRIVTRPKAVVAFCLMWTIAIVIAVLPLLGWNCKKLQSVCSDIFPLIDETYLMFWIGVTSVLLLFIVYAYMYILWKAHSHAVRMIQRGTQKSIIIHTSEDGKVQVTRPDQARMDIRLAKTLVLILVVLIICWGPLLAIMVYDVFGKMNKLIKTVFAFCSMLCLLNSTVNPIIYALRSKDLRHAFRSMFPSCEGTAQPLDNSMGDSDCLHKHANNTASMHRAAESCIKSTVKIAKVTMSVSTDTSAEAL
T1 sequence (P21554 whole entry): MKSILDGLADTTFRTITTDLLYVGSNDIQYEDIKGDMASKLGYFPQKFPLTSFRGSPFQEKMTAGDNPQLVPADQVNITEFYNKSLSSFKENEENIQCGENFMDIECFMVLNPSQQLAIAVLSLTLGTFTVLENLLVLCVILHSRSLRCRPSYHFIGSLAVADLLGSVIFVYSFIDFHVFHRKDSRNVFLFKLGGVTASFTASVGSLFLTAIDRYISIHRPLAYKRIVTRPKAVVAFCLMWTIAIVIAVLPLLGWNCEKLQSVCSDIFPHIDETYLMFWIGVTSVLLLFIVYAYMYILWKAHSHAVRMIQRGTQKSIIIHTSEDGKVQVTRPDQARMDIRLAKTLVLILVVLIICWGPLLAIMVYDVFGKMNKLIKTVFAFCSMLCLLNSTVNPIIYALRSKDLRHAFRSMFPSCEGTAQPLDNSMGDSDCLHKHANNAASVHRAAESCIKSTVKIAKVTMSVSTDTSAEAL

The term pKi denotes the Ki on a negative log10 scale, so that one unit is a factor of ten. For the molecule `Cc1ccc(-c2ncc(C(=O)NN3CCCCC3)nc2-c2ccc(C)cc2)cc1`, the negative logarithm of the Ki (pKi) at Cannabinoid receptor 1 [1] is 7.28. The same measure, in the same setting: the same measure for `Cc1ccc(-c2ncc(C(=O)N[C@H](CO)C(C)C)nc2-c2ccc(C)cc2)cc1`: 6.63. One may read the inhibition as the relative decrease from the control value, in per cent. For the molecule `Cc1ccc(-c2ncc(C(=O)N3CCNC(=O)C3)nc2-c2ccc(C)cc2)cc1`, on Cannabinoid receptor 1 [2], the inhibition turned out to be 29%. In the case of `Cc1ccc(-c2ncc(C(=O)N[C@@H]3CCCC[C@H]3CO)nc2-c2ccc(C)cc2)cc1`, the pKi at Cannabinoid receptor 1 [1] is 7.30.

At Cannabinoid receptor 1 [1], `CCCC(CO)NC(=O)c1cnc(-c2ccc(C)cc2)c(-c2ccc(C)cc2)n1` (configuration not stated) had a pKi of 6.80.

`Cc1ccc(-c2ncc(C(=O)N[C@H]3CC[C@H](O)CC3)nc2-c2ccc(C)cc2)cc1` displayed an inhibition at Cannabinoid receptor 1 [2] of 54%. The solubility is the concentration that dissolves in the medium under given conditions. For the molecule `CC(C)C[C@@H](COP(=O)(O)O)NC(=O)c1cnc(-c2ccc(Cl)cc2)c(-c2ccc(Cl)cc2)n1`, in series [3], the concentration in solution (solubility) was 430 µg/mL (≈ 820 µM). Molecule `Cc1ccc(-c2ncc(C(=O)NCCO)nc2-c2ccc(C)cc2)cc1` had a pKi at Cannabinoid receptor 1 [1] of 5.07.

As to `Cc1ccc(-c2ncc(C(=O)N[C@@H](CC(C)C)C(N)=O)nc2-c2ccc(C)cc2)cc1`, the negative logarithm of the Ki (pKi) on Cannabinoid receptor 1 [1] was 6.98. `Cc1ccc(-c2ncc(C(=O)N[C@@H](C(N)=O)c3ccccc3)nc2-c2ccc(C)cc2)cc1`: at Cannabinoid receptor 1 [1], the pKi is 6.62. Still for that read-out and setting: for `Cc1ccc(-c2ncc(C(=O)N[C@@H]3CCCC[C@@H]3O)nc2-c2ccc(C)cc2)cc1` the value was 6.52; for `Cc1ccc(-c2ncc(C(=O)N[C@@H](CO)CC(C)C)nc2-c2ccc(C)cc2)cc1`, 6.34. Broadly, the AUC(0-t) is exposure summed from dosing to a finite time, without extrapolation to infinity. Broadly, the Tmax is the time at which the peak concentration occurs. As to `CC(C)C[C@@H](CO)NC(=O)c1cnc(-c2ccc(Cl)cc2)c(-c2ccc(Cl)cc2)n1`, the pKi at Cannabinoid receptor 1 [4] is 7.52; on Cannabinoid receptor 1 [1] it was 7.85. For the same molecule, the AUC(0-t) at 4 h in [5] came out at 0.736 µM·h. Also, the Kp at 4 h in series [6] worked out at 3.1. In addition, the concentration at 4 h in [7] came out at 491 nM. The time of peak concentration (Tmax) in series [8] is 1 h. In the case of `Cc1ccc(-c2ncc(C(=O)Nc3ccccc3)nc2-c2ccc(C)cc2)cc1`, on Cannabinoid receptor 1 [1], the pKi is 6.29. On the same count and under the same terms, for `CNC(=O)c1cnc(-c2ccc(C)cc2)c(-c2ccc(C)cc2)n1` the value was 5.41. Consider `Cc1ccc(-c2ncc(C(=O)NCCCc3ccccc3)nc2-c2ccc(C)cc2)cc1`, for which the negative logarithm of the Ki (pKi) is 7.10 on Cannabinoid receptor 1 [4] and 7.74 on Cannabinoid receptor 1 [1]. The concentration at 4 h in [9] worked out at 34 nM. Besides, in series [10], the Tmax stood at 2 h. Also, the Kp at 4 h in [11] was 0.4. The molecule further returned an area under the curve AUC(0-t) at 4 h in series [12] of 0.256 µM·h.

As to `Cc1ccc(-c2ncc(C(=O)N[C@@H](CO)C(C)C)nc2-c2ccc(C)cc2)cc1`, on Cannabinoid receptor 1 [1], the negative-log Ki (pKi) is 6.50. In the case of `Cc1ccc(-c2ncc(C(=O)N[C@H](CO)CC(C)C)nc2-c2ccc(C)cc2)cc1`, the negative logarithm of the Ki (pKi) is 7.46 at Cannabinoid receptor 1 [4] and 7.35 at Cannabinoid receptor 1 [1]. For the same molecule, the result with Rattus norvegicus [13] was inactive. The molecule also showed an area under the curve AUC(0-t) at 4 h in series [5] of 0.541 µM·h. The Kp at 4 h in [6] turned out to be 3. The concentration at 4 h in series [7] was determined as 306 nM. Also, the Activity with Rattus norvegicus [14] is listed as 16%; with Rattus norvegicus [15] it was 32%; in the series on Rattus norvegicus [16], 34%; in the series with Rattus norvegicus [17] it was 37%. In addition, the time of peak concentration (Tmax) in [8] is 1 h. At Cannabinoid receptor 1 [1], `Cc1ccc(-c2ncc(C(=O)NC3Cc4ccccc4C3O)nc2-c2ccc(C)cc2)cc1` (configuration not stated) gave a negative-log Ki (pKi) of 7.48. The same measure, in the same setting: the same measure for `Cc1ccc(-c2ncc(C(=O)NCCCN(C)c3ccccc3)nc2-c2ccc(C)cc2)cc1`: 7.60; for `Cc1ccc(-c2ncc(C(=O)N[C@@H]3CCCC[C@@H]3CO)nc2-c2ccc(C)cc2)cc1`: 6.78. The same measure, in the same setting: for `Cc1ccc(-c2ncc(C(=O)NCCOc3ccccc3)nc2-c2ccc(C)cc2)cc1` the value was 6.20. Same read-out and setting: for `CCC(COCc1ccccc1)NC(=O)c1cnc(-c2ccc(C)cc2)c(-c2ccc(C)cc2)n1` (configuration not stated) the value was 6.69. Molecule `Cc1ccc(-c2ncc(C(=O)NC(C)COc3c(C)cccc3C)nc2-c2ccc(C)cc2)cc1` (configuration not stated) gave a negative logarithm of the Ki (pKi) at Cannabinoid receptor 1 [1] of 7.41. For `Cc1ccc(-c2ncc(C(=O)NC3CCNC3=O)nc2-c2ccc(C)cc2)cc1` (configuration not stated), the inhibition on Cannabinoid receptor 1 [2] was found to be 46%. `Cc1ccc(-c2ncc(C(=O)NC(C)CCc3ccccc3)nc2-c2ccc(C)cc2)cc1` (configuration not stated): the pKi at Cannabinoid receptor 1 [1] was 8.30. Still for that read-out and setting: for `Cc1ccc(-c2ncc(C(=O)NCC3CCCCC3)nc2-c2ccc(C)cc2)cc1` the value was 7.23; for `Cc1ccc(-c2ncc(C(=O)NC(C)C)nc2-c2ccc(C)cc2)cc1`, 6.18. Still for that read-out and setting: for `Cc1ccc(-c2ncc(C(=O)NCC3CC3)nc2-c2ccc(C)cc2)cc1` the value was 6.75. On Cannabinoid receptor 1 [2], `Cc1ccc(-c2ncc(C(=O)N3CCC(O)CC3)nc2-c2ccc(C)cc2)cc1` displayed an inhibition of 38%. Molecule `Cc1ccc(-c2ncc(C(=O)N(C)Cc3ccccc3)nc2-c2ccc(C)cc2)cc1` showed a pKi on Cannabinoid receptor 1 [1] of 6.96. Same read-out and setting: the same measure for `CCNC(=O)c1cnc(-c2ccc(C)cc2)c(-c2ccc(C)cc2)n1`: 5.62.
